GASC1 inh = inhibitors of human demethylase GASC-1 KDM4C | AID 720574 | GST-KDM4C 2-372, H3K9me3 peptide, LANCE TR-FRET | inhibition, % at 12.5 µM | Q9H3R0 | 96,000 tested, 0.15% active;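 active = mean replicate inhibition above about 25%, with at least 55% of replicates also reaching it, limit read from the data, passing the limit was not always enough; inconclusive = only one of those two conditions met; inactive = neither condition met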
Target sequence (Q9H3R0 2-372 limits assumed): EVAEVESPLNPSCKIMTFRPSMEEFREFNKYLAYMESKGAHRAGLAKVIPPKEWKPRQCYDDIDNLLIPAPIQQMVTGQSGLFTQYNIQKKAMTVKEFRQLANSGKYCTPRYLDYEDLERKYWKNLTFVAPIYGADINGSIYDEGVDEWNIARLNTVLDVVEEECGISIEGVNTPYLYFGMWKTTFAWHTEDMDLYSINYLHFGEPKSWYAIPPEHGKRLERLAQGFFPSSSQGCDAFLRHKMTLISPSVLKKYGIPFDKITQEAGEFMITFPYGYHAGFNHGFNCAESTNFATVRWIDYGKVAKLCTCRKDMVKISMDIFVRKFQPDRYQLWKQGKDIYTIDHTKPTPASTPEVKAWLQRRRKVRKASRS
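Compound: one test concentration per compound; Material: GST-GASC-1 enzyme fragment 2-372; Amount: GASC-1 enzyme at 10 nM final in reaction; Also added: H3K9me3 peptide substrate, Fe(II), 2-oxoglutarate; Technique: LANCE TR-FRET; Times: 30 min demethylation and 1 h detection at room temperature.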
T cruzi growth-1 = inhibitors of T. cruzi proliferation. T. cruzi beta-gal in NIH3T3, GalScreen luminescence, 90 h. inhibition, % at 8.34 µM. 77,000 tested, 5.9% active;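 active = mean inhibition above about 93%, with at least 55% of replicates each passing it, limit read from the data, passing the limit was not always enough; inconclusive = only one of those two conditions holds; inactive = neither condition holds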
IDH1 mut inh = IDH1 R132H (human) inhibition; O75874; IDH1 R132H reductase, diaphorase/resazurin fluorescence, 60 min; inhibition, % at 10 µM; 70,000 tested, 0.18% active; in the data active = inhibition above about 34%; inconclusive = no clear call, values can overlap the other calls; inactive = below about 11%;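 note: 0% = DMSO and 100% = no enzyme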
T cruzi growth-2 = Trypanosoma cruzi proliferation inhibition. shares compounds with T cruzi growth-1. T. cruzi beta-gal in NIH3T3, GalScreen luminescence, 90 h. inhibition, % at 8.35 µM. 5,600 tested, 72% active. AID 651739;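 active = mean replicate inhibition above about 95% and at least 55% of replicates individually reaching it, limit read from the data; inconclusive = only one of the two criteria is met; inactive = neither criterion is met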
T cruzi growth-3 = Trypanosoma cruzi proliferation inhibition | inhibition, % at 2.09 µM | shares compounds with T cruzi growth-1 | T. cruzi beta-gal in NIH3T3, GalScreen luminescence, 90 h | AID 651740 | 5,600 tested, 21% active;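 active = mean inhibition above about 95%, with at least 55% of replicates also reaching it, limit read from the data; inconclusive = meets just one of the two conditions; inactive = meets neither condition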;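 note: plate controls were neutral control median for no effect and positive control median for full effect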
NIH3T3 tox = cytotoxicity in mouse NIH/3T3 fibroblasts | shares compounds with T cruzi growth-1 | cytotoxicity (signal decrease), % at 8.35 µM | 5,600 tested, 14% active | NIH/3T3 viability, CellTiter-Glo ATP luminescence, 90 h;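 active = mean signal decrease across replicates above about 35% based on untreated-well scatter, with enough replicates individually passing, limit read from the data; inconclusive = no rule stated though some were filed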;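 note: 0% = median of neutral control wells and 100% = median of positive control wells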
NIH3T3 tox 2 = cytotoxicity in mouse NIH/3T3 fibroblasts | 5,600 tested, 56% active | NIH/3T3 viability, CellTiter-Glo ATP luminescence, 90 h | inhibition, % at 24.9 µM | shares compounds with T cruzi growth-1;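 active = mean loss of cell viability signal at or above a set limit, and enough replicates individually reaching it; inconclusive = meets only the mean limit or only the replicate share; inactive = meets neither condition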;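 note: 0% = median of neutral control wells and 100% = median of positive control wells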
An asterisk follows results filed as active; ? = inconclusive; nt = no result shown. Many of the other results were omitted from the sample, so hits are more common in it than they were.

SMILES	GASC1 inh	T cruzi growth-1	IDH1 mut inh	T cruzi growth-2	T cruzi growth-3	NIH3T3 tox	NIH3T3 tox 2
C[C@H]1CN([C@@H](C)CO)S(=O)(=O)c2ccc(C#CC3CC3)cc2O[C@@H]1CN(C)C(=O)c1ccccc1	-1	99*	0	101*	76	10	?
CN1CCN(C(=O)CN(c2ccc(I)cc2)S(=O)(=O)c2ccccc2)CC1	nt	nt	0	nt	nt	nt	nt
Cc1ccc(OCC(=O)Nc2cc3nn(-c4ccc(C)cc4)nc3cc2C)cc1	nt	nt	-1	nt	nt	nt	nt
Cc1cccc(-c2ccc([C@H]3[C@H]4CN(CCC(F)(F)F)CCCCN4[C@H]3CO)cc2)c1	-1	?	nt	103*	116*	25	105*
C[C@H]1CCCCO[C@H](CN(C)C(=O)Nc2ccc3c(c2)OCO3)[C@@H](C)CN([C@@H](C)CO)C(=O)c2cc(NS(=O)(=O)c3ccc(Cl)cc3)ccc2O1	13	49	-1	nt	nt	nt	nt
CCOC(=O)c1c(NC(=O)C(C)n2nc(C)c([N+](=O)[O-])c2C)sc(C)c1C (centres undefined)	nt	nt	0	nt	nt	nt	nt
O=S(=O)(c1ccc(F)cc1)N1CCCCN2[C@H](CO)[C@H](c3ccc(C#CC4CC4)cc3)[C@H]2C1	-1	101*	nt	104*	83	43*	105*
C[C@H]1CN([C@@H](C)CO)C(=O)CCCn2nncc2CO[C@H]1CN(C)S(=O)(=O)c1cccc(F)c1	0	-26	nt	nt	nt	nt	nt
O=C(CN1CCN(S(=O)(=O)c2cccc([N+](=O)[O-])c2)CC1)Nc1ccc(F)cc1	nt	nt	0	nt	nt	nt	nt
C[C@@H]1CN([C@H](C)CO)S(=O)(=O)c2ccc(C#CC3CC3)cc2O[C@H]1CN(C)Cc1ccccn1	0	110*	-2	76	-3	102*	76*
Cc1ccc(-n2c3c(cc(C(=O)NCCCN4CCOCC4)c2=O)C(=O)CCC3)cc1	nt	nt	0	nt	nt	nt	nt
C[C@@H]1CN([C@@H](C)CO)C(=O)c2cc(NS(=O)(=O)c3cccs3)ccc2O[C@@H](C)CCCCO[C@H]1CN(C)S(=O)(=O)c1ccc(Cl)cc1	1	93	nt	nt	nt	nt	nt
COc1ccc(S(=O)(=O)N2CCCCN3[C@H](CO)[C@@H](c4ccc(C#CC5CC5)cc4)[C@@H]3C2)cc1	0	117*	nt	109*	88	19	55*
Cc1cc(Cl)ccc1NC(=O)CSc1nnc(-c2ccc(Br)cc2)n1C	nt	nt	0	nt	nt	nt	nt
O=C(C[C@H]1CC[C@H]2[C@@H](COC[C@@H](O)CN2Cc2cccc(C(F)(F)F)c2)O1)NCc1ccc(Cl)cc1	-3	125*	nt	92	33	8	87*
COCC#Cc1ccc2c(c1)O[C@@H](CN(C)Cc1ccncc1)[C@@H](C)CN([C@@H](C)CO)S2(=O)=O	0	?	2	97*	71	20	18
Cc1ccc(F)c(NC(=O)CSc2nnc(-c3ccccc3)n2C)c1	nt	nt	0	nt	nt	nt	nt
CN(C)C(=O)c1ccc(-c2ccc3c(c2)[C@H]2[C@H](CCN2Cc2ccc4c(c2)OCO4)[C@@H](CO)N3)cc1	0	53	nt	nt	nt	nt	nt
C[C@@H]1CN([C@H](C)CO)C(=O)c2cc(C#CCc3ccccc3)cnc2O[C@H]1CN(C)Cc1cccc(F)c1	0	72	1	nt	nt	nt	nt
CC(C)(C)c1cc(NC(=O)CSc2n[nH]c(N)n2)cc(C(C)(C)C)c1	nt	nt	2	nt	nt	nt	nt
COc1ccc(S(=O)(=O)NCCCN2CCOCC2)c(C)c1C	nt	nt	0	nt	nt	nt	nt
COc1ccccc1NC(=O)N1CCCCN2[C@@H](CO)[C@@H](c3ccc(-c4cccc(C)c4)cc3)[C@@H]2C1	-1	69	nt	nt	nt	nt	nt
COc1ccc(S(=O)(=O)N(C)C[C@@H]2OCCCC[C@H](C)Oc3ccc(NC(=O)Nc4ccc(F)cc4)cc3C(=O)N([C@H](C)CO)C[C@@H]2C)cc1	0	115*	0	102*	57	-5	-7
O=C(Nc1cccc(F)c1)N1CCCCN2[C@@H](CO)[C@@H](c3ccc(C#Cc4ccccc4)cc3)[C@@H]2C1	0	79	nt	nt	nt	nt	nt
Cc1cc(OCC(=O)Nc2cccc3ncccc23)ccc1Cl	nt	nt	0	nt	nt	nt	nt
SMILES	GASC1 inh	T cruzi growth-1	IDH1 mut inh	T cruzi growth-2	T cruzi growth-3	NIH3T3 tox	NIH3T3 tox 2
COc1ccccc1C#Cc1ccc([C@@H]2[C@H]3CN(CCC(F)(F)F)CCCCN3[C@H]2CO)cc1	-1	98*	nt	97*	101*	61*	107*
C[C@@H]1CN([C@H](C)CO)S(=O)(=O)c2ccc(C3=CCCC3)cc2O[C@H]1CN(C)C(=O)Cc1ccncc1	0	73	25	nt	nt	nt	nt
C[C@@H]1CN([C@@H](C)CO)S(=O)(=O)c2ccc(C3=CCCC3)cc2O[C@@H]1CN(C)C(=O)c1ccc(F)cc1	1	nt	nt	nt	nt	nt	nt
C[C@H]1CN([C@@H](C)CO)C(=O)c2cc(C#Cc3ccccn3)cnc2O[C@@H]1CN(C)Cc1ccncc1	4	65	nt	nt	nt	nt	nt
CCc1cccc(CC)c1NC(=O)Cn1cnc2ccccc2c1=O	nt	nt	-1	nt	nt	nt	nt
Cc1ccc(N(C(C)C(=O)Nc2ccccc2-c2ccccc2)S(C)(=O)=O)cc1 (centres undefined)	nt	nt	-1	nt	nt	nt	nt
CN(C)C(=O)c1ccc(-c2ccc([C@@H]3[C@@H](CO)N(C(=O)C4CCCCC4)[C@H]3C#N)cc2)cc1	-1	89	nt	nt	nt	nt	nt
C[C@@H]1O[C@@H](O[C@@H]2[C@@H](O)[C@H](O)[C@@H](CO)O[C@H]2c2c(O)cc3oc(-c4ccc(O)cc4)cc(=O)c3c2O)[C@H](O)[C@H](O)[C@H]1O	nt	nt	0	nt	nt	nt	nt
C[C@@H]1CN([C@@H](C)CO)C(=O)Cc2cc(NC(=O)C3CC3)ccc2O[C@H]1CN(C)Cc1ccc(-c2ccccc2)cc1	1	114*	0	102*	85	11	103*
COc1cccc(-c2ccc3c(c2)[C@H]2[C@H](CCN2C(=O)Cc2ccncc2)[C@H](CO)N3)c1	-2	104*	nt	95	62	4	15
O=C(CSc1nnnn1-c1ccc(O)cc1)Nc1ccc(F)cc1	nt	nt	0	nt	nt	nt	nt
C/C=C/c1ccc2c(c1)O[C@@H](CN(C)C(=O)Nc1ccc(C(F)(F)F)cc1)[C@H](C)CN([C@@H](C)CO)S2(=O)=O	0	108*	0	97*	?	26	102*
Cc1ccc(C)c(NC(=O)CSc2nnc(-c3ccc(N)cc3)n2C)c1	nt	nt	0	nt	nt	nt	nt
C=C1CC[C@H]2[C@](C)(CCC[C@]2(C)C(=O)OC)[C@H]1CC/C(C)=C/C(=O)O	nt	nt	0	nt	nt	nt	nt
Cc1c(NC(=O)COc2ccccc2Cl)cccc1C(=O)O	nt	nt	0	nt	nt	nt	nt
CCCC#Cc1ccc([C@@H]2[C@H](CO)N3CCCCN(Cc4cncnc4)C[C@@H]23)cc1	-1	42	nt	nt	nt	nt	nt
C[C@H](CO)N1C[C@H](C)[C@@H](CN(C)Cc2ccc(C(F)(F)F)cc2)Oc2ccc(NC(=O)Cc3cn(C)c4ccccc34)cc2C1=O	9	118*	nt	107*	13	6	14
C[C@@H]1CN([C@@H](C)CO)C(=O)c2cc(NS(=O)(=O)c3ccc(Cl)cc3)ccc2O[C@H]1CN(C)CC1CC1	6	?	0	1	20	8	31*

Bioassay records: PubChem, Broad Institute
